Test results published in paper PMC6718330 (European journal of medicinal chemistry, 2019).
“Also recorded” adds a separate entry of the source.

How the values were obtained:
[1] = system: cruzain and rhodesain; assay: Primary screen of the MMV400 at 5 µM against cruzain and rhodesain; format: biochemical, Trypanosoma cruzi; Trypanosoma brucei; details: primary screen at 5 µM
Procedure, shortened: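 Fluorimetric screen of the library at 5 µM against recombinant cruzain and rhodesain (1 nM each). Substrate was 2.5 µM Z-FR-AMC in 0.1 M sodium acetate pH 5.5 with 0.01% Triton X-100 and 1 mM β-mercaptoethanol. Runs had no pre-incubation or 10 min enzyme–compound pre-incubation, two duplicates each. AMC release was read at 340/440 nm for 5 min at 12 s intervals; DMSO and E-64 served as controls.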

[2] = target: rhodesain (Trypanosoma brucei rhodesiense, UniProt Q95PM0); assay: Rhodesain enzymatic assay; format: biochemical
[3] = target: T1, cruzain (Trypanosoma cruzi, UniProt P25779); assay: Aggregation assays against cruzain; format: biochemical; details: for Sensitivity of inhibition to pre-incubation with BSA: BSA 2 mg/mL in Triton X-100 0.001%; for Sensitivity of inhibition to detergent (Triton X-100): absence, 0.01% and 0.1% Triton X-100, 10 min pre-incubation with cruzain
Procedure, shortened: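 Recombinant cruzain (1 nM) was pre-incubated with the test compound for 10 min at room temperature, with no Triton X-100, 0.01% or 0.1% Triton X-100. Percent inhibition was compared across detergent levels. In a BSA variant, compound sat 5 min with BSA (2 mg/mL in 0.001% Triton), then 5 min with cruzain, before substrate was added, run alongside a BSA-free control. Fluorogenic Z-FR-AMC read-out was at 340/440 nm.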

[4] = system: T.cruzi (Y strain); assay: Trypomastigote release from T. cruzi-infected peritoneal macrophages; format: cell-based, Trypanosoma cruzi; details: 50 µM
[5] = target: T1, cruzain; assay: Cruzain enzymatic assay; format: biochemical; details: for Mechanism of inhibition against cruzain: Lineweaver-Burk plots
[6] = target: rat cathepsin B (Rattus norvegicus, UniProt P00787); assay: Cathepsin B inhibition assay; format: biochemical; details: read-out: Inhibition of cathepsin B (greatest observed)
Procedure, shortened: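 Buffer: 100 mM sodium phosphate, 100 mM NaCl, 1 mM EDTA, 1 mM DTT, 0.01% CHAPS, 25°C. Test compound at 100 µM or 50 µM, with or without 5 min enzyme pre-incubation. Fluorescence at 380/440 nm for 15 min. Percent inhibition versus 2% DMSO; E64 1 µM positive control. Two independent experiments, each in triplicate.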

[7] = system: Peritoneal macrophages of C57BL/6 mice; assay: LDH cytotoxicity assay in peritoneal macrophages; format: cell-based, mouse; details: 3.125 µM, 24 h
[8] = system: Nitric oxide levels in macrophage culture; assay: Nitric oxide detection; format: cell-based, mouse; details: culture supernatant after 11 days; 12 at 3.125 µM, IFN-γ 100 ng/mL
Procedure, shortened: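 Peritoneal macrophages from thioglycolate-elicited female C57BL/6 mice (8–10 wk) were plated at 2 × 10^5/well, adhered 3 h, then rested overnight. They were infected 2 h with Y-strain T. cruzi trypomastigotes (5:1 parasite:cell), washed, then given test compound or IFN-γ at 37°C, 5% CO2. Day-11 supernatant plus Griess reagent, 10 min, A540 for nitrite. Three independent experiments in triplicate; mean ± SEM.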

T1 sequence (P25779 123-467): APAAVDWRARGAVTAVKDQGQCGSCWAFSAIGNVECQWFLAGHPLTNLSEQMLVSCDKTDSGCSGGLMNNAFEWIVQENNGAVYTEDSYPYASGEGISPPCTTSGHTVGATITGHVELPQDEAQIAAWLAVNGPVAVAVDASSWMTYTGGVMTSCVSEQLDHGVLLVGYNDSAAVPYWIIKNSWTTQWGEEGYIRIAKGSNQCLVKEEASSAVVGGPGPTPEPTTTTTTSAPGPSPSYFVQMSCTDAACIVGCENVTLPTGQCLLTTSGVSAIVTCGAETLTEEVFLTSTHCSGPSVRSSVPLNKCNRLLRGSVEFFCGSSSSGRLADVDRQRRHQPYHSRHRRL
Chain of rat cathepsin B (P00787 80-339): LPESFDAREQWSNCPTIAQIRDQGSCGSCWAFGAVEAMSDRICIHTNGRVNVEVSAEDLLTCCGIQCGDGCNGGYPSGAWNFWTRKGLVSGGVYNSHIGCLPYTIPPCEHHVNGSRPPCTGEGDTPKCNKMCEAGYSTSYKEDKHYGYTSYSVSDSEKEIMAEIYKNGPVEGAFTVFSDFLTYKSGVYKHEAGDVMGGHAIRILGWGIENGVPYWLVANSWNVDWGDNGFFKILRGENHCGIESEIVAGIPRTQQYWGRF

CCOc1ccc(/C=C/c2nc(=O)c3ccccc3o2)cc1 [Compound 1]
Over 50% cruzain and rhodesain inhibition? [1]: yes

Cn1c(=O)n(C)c2cc(CNCCNc3ccnc4cc(Cl)ccc34)ccc21 [Compound 2]
Over 50% cruzain and rhodesain inhibition? [1]: yes
Ki [2]: 1400 nM
Mechanism of inhibition versus rhodesain ([2]; Lineweaver-Burk plots): mixed mechanism; also recorded: mixed-type inhibitor
Sensitivity of inhibition to pre-incubation with BSA [3]: not sensitive to detergent nor BSA incubation
Trypanocidal activity in initial screen [4]: trypanocidal activity

Cc1cc(Nc2ccc(C)c(Cl)c2)n2nc(C(F)(F)F)nc2n1 [Compound 3]
Over 50% cruzain and rhodesain inhibition? [1]: no

Cc1nc2ccccc2c(O)c1CC=C(Cl)Cl [Compound 4]
Over 50% cruzain and rhodesain inhibition? [1]: yes

c1ccc(-c2ccc(-c3nc4ccccc4[nH]3)cc2)cc1 [Compound 5]
Over 50% cruzain and rhodesain inhibition? [1]: yes
Fluorescence in the assays (signal interference) [3]: displayed fluorescence in the assays
Sensitivity of inhibition to pre-incubation with BSA [3]: sensitive to pre-incubation with bovine serum albumin
Sensitivity of inhibition to detergent (Triton X-100) [3]: highly sensitive to Triton

CCOc1cccc(C(=O)Nc2ccc(-c3nc4ccccc4[nH]3)cc2)c1 [Compound 6]
Over 50% cruzain and rhodesain inhibition? [1]: yes
Hill slope of dose-response curve ([5]; cruzain dose-response curve): 3.9
Fluorescence in the assays (signal interference) [3]: displayed fluorescence in the assays
Sensitivity of inhibition to pre-incubation with BSA [3]: sensitive to pre-incubation with bovine serum albumin
Sensitivity of inhibition to detergent (Triton X-100) [3]: highly sensitive to Triton

c1ccc(CNc2nc(Nc3ccccc3)nc3ccccc23)cc1 [Compound 7]
Over 50% cruzain and rhodesain inhibition? [1]: yes
Mechanism of inhibition against cruzain [5]: competitive inhibition
Detergent sensitivity of inhibition at 50 µM ([3]; 50 µM compound): some detergent-sensitivity
Sensitivity of inhibition to pre-incubation with BSA [3]: not sensitive to detergent nor BSA incubation
inhibition at 100 µM [6]: 29%
Trypanocidal activity in initial screen [4]: trypanocidal activity

COCCNCC(O)Cn1c2ccc(Cl)cc2c2cc(Cl)ccc21 (stereo not shown) [Compound 8]
Over 50% cruzain and rhodesain inhibition? [1]: no
Sensitivity of inhibition to pre-incubation with BSA [3]: sensitive to pre-incubation with bovine serum albumin
Sensitivity of inhibition to detergent (Triton X-100) [3]: highly sensitive to Triton

CCOC(=O)c1c(C)n(-c2ccccc2)c2ccc(OC(=O)c3cc(OC)c(OC)c(OC)c3)cc12 [Compound 9]
Over 50% cruzain and rhodesain inhibition? [1]: yes

CC(=O)c1ccc(NC(=O)CSc2nc(-c3ccccc3Cl)ns2)cc1 [Compound 10]
Over 50% cruzain and rhodesain inhibition? [1]: yes

Cc1ccc(C(=O)c2oc3ccc4c(C)cc(=O)oc4c3c2C)cc1 [Compound 11]
Over 50% cruzain and rhodesain inhibition? [1]: yes

Cl.Cl.Clc1cc(Br)ccc1-c1ccc(CNCC2CCNCC2)o1 [Compound 12, 1-[5-(4-Bromo-2-chlorophenyl)-2-furyl]-N-(4-piperidinylmethyl)methanamine dihydrochloride]
Over 50% cruzain and rhodesain inhibition? [1]: no
Mechanism of inhibition against cruzain [5]: competitive inhibition
Sensitivity of inhibition to pre-incubation with BSA [3]: not sensitive to detergent nor BSA incubation
Trypanocidal activity in initial screen [4]: trypanocidal activity
Cytotoxicity against macrophages (LDH levels) [7]: low toxicity against murine macrophages; also recorded: did not exhibit cytotoxic activity
Nitric oxide production [8]: independent of NO release

COc1ccc2sc(N(Cc3cccnc3)C(=O)c3ccc(C#N)cc3)nc2c1 [Compound 13]
Over 50% cruzain and rhodesain inhibition? [1]: yes

FC(F)(F)c1cccc(CNC2CCN(CCc3ccccc3)CC2)c1 [Compound 14]
Over 50% cruzain and rhodesain inhibition? [1]: yes

COCCNC(=O)c1ccc(OC2CCN(Cc3ccc(F)c(F)c3)CC2)c(Cl)c1 [Compound 15]
Over 50% cruzain and rhodesain inhibition? [1]: yes
Trypanocidal activity in initial screen [4]: trypanocidal activity

B1: IFN-γ: Interferon gamma (100 ng/mL, Sigma) used to stimulate macrophages as comparison treatment (protein, UniProt P01579 24-161, looked up)
Interferon gamma: QDPYVKEAENLKKYFNAGHSDVADNGTLFLGILKNWKEESDRKIMQSQIVSFYFKLFKNFKDDQSIQKSVETIKEDMNVKFFNSNKKKRDDFEKLTNYSVTDLNVQRKAIHELIQVMAELSPAAKTGKRKRSQMLFRG
Nitric oxide production [8]: increased
